ChEMBL document CHEMBL4257503, “N-Acetyl-3-aminopyrazoles block the non-canonical NF-kB cascade by selectively inhibiting NIK” (Medchemcomm, 2018)
Values after ≈ are worked out from the molar mass of the structure shown. Active and inactive are the calls of the source. The calls are words filed in the database; no cut-off is given here.

Key:
[1] = biological target: Mitogen-activated protein kinase 14 (Homo sapiens, UniProt Q16539); test: Inhibition of p38-alpha (unknown origin)
[2] = biological target: Serine/threonine-protein kinase Nek6 (Homo sapiens, UniProt Q9HC98); test: Inhibition of NEK6 (unknown origin)
[3] = organism: Homo sapiens; test: Inhibition of NFkappaB activation in human SKBR3 cells at 100 uM after 6 hrs by dual luciferase reporter gene assay relative to control; format: cell-based
Method in brief: (§1)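 Cells were nucleofected with the pGL4.32 NF-κB-RE firefly luciferase and pGL4.74 TK-Renilla plasmids (3 µg, 10:1 ratio) and cultured for 24 h at 37 °C. Compound (10, 25, 50 or 100 µM) was then added for 6 h. Firefly luminescence was normalised to Renilla from the same sample and expressed as % of vehicle control. Means ± SD of three independent experiments.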

[4] = biological target: 3-phosphoinositide-dependent protein kinase 1 (Homo sapiens, UniProt O15530); test: Inhibition of PDK1 (unknown origin)
[5] = Octanol/phosphate buffered saline partition coefficient, log D of the compound at pH 7.4; format: physicochemical
[6] = biological target: Dual specificity protein kinase CLK1 (Homo sapiens, UniProt P49759); test: Inhibition of CLK1 (unknown origin)
[7] = Kinetic solubility in phosphate buffered saline at pH 7.4 measured after 60 mins; format: physicochemical; conditions: read-out: Kinetic_solubility
[8] = Cytotoxicity against human SKBR3 cells assessed as cell viability at 100 uM after 6 hrs by CellTiter Glo luminescent assay relative to control; format: cell-based, SK-BR-3; conditions: read-out: Activity
Method in brief: (§2)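 Cells seeded at 5 x 10^3 per well and exposed for 6 h to the compound (10, 25, 50 or 100 µM) or to DMSO vehicle. Viability was read as intracellular ATP by CellTiter Glo luminescence.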

[9] = biological target: Cyclin-Y/Cyclin-dependent kinase 16 (Homo sapiens, UniProt Q00536); test: Inhibition of PCTAIRE1/cyclinY (unknown origin); format: protein-complex assay
[10] = biological target: Serine/threonine-protein kinase PLK1 (Homo sapiens, UniProt P53350); test: Inhibition of PLK1 (unknown origin)
[11] = biological target: Maternal embryonic leucine zipper kinase (Homo sapiens, UniProt Q14680); test: Inhibition of MELK (unknown origin)
[12] = biological target: Interleukin-1 receptor-associated kinase 4 (Homo sapiens, UniProt Q9NWZ3); test: Inhibition of untagged IRAK4 (unknown origin)
[13] = biological target: Insulin receptor (Homo sapiens, UniProt P06213); test: Inhibition of INSR (unknown origin)
[14] = biological target: Calcium/calmodulin-dependent protein kinase kinase 1 (Homo sapiens, UniProt Q8N5S9); test: Inhibition of CAMKK1 (unknown origin)
[15] = organism: Mus musculus; test: Inhibition of mouse NIK kinase domain V480L mutant
[16] = biological target: Mitogen-activated protein kinase kinase kinase 14 (Homo sapiens, UniProt Q99558); test: Inhibition of NIK-induced NFkappaB activation in human EJM cells at 25 uM after 6 hrs by dual luciferase reporter gene assay relative to control; format: cell-based; method in brief: as §1
[17] = biological target: Dual specificity tyrosine-phosphorylation-regulated kinase 1A (Homo sapiens, UniProt Q13627); test: Inhibition of DYRK1A (unknown origin)
[18] = biological target: Ephrin type-A receptor 6 (Homo sapiens, UniProt Q9UF33); test: Inhibition of EPHA6 (unknown origin)
[19] = biological target: Fibroblast growth factor receptor 1 (Homo sapiens, UniProt P11362); test: Inhibition of wild-type FGFR1 (unknown origin)
[20] = system: Mitogen-activated protein kinase kinase kinase 14 (Homo sapiens), Q99558 [S549D]; test: Inhibition of human NIK kinase domain S549D mutant
[21] = biological target: T1, Inhibitor of nuclear factor kappa-B kinase subunit epsilon (Homo sapiens, UniProt Q14164); test: Inhibition of recombinant human full-length N-terminal GST-fused/His6-tagged IKKepsilon (M1 to V716 residues) expressed in Sf9 insect cells using ERLLDDRHDSGLDSMKDEE peptide as substrate measured after 60 mins by ADP-Glo kinase assay
T1 sequence (Q14164 whole entry): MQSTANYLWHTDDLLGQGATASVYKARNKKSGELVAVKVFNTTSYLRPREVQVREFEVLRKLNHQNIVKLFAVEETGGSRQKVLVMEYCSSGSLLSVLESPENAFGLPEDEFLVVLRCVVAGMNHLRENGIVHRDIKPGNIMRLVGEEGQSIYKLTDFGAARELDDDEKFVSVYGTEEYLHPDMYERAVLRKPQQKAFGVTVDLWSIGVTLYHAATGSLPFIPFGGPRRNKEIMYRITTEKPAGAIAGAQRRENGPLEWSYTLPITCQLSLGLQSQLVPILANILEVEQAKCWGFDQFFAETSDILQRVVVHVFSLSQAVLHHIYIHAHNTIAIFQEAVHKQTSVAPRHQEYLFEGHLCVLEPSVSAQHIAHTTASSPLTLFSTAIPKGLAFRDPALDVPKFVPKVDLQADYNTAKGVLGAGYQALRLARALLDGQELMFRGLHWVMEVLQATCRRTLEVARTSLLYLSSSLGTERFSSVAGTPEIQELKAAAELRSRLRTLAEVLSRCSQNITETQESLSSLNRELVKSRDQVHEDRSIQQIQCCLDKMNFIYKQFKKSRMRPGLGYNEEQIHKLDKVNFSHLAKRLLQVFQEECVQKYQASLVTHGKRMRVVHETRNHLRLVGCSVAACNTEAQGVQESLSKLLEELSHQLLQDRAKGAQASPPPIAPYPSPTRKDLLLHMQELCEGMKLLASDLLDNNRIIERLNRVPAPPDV

[22] = biological target: Tyrosine-protein kinase JAK1 (Homo sapiens, UniProt P23458); test: Inhibition of JAK1 (unknown origin)
[23] = biological target: Homeodomain-interacting protein kinase 1 (Homo sapiens, UniProt Q86Z02); test: Inhibition of HIPK1 (unknown origin)
[24] = biological target: Serine/threonine-protein kinase 4 (Homo sapiens, UniProt Q13043); test: Inhibition of MST1 (unknown origin)
[25] = biological target: Serine/threonine-protein kinase B-raf (Homo sapiens, UniProt P15056); test: Inhibition of wild-type B-RAF (unknown origin)
[26] = biological target: Epidermal growth factor receptor (Homo sapiens, UniProt P00533); test: Inhibition of wild-type EGFR (unknown origin)
[27] = biological target: Serine/threonine-protein kinase TAO2 (Homo sapiens, UniProt Q9UL54); test: Inhibition of TAOK2 (unknown origin)
[28] = biological target: Glycogen synthase kinase-3 beta (Homo sapiens, UniProt P49841); test: Inhibition of GSK3-beta (unknown origin)
[29] = biological target: Tyrosine-protein kinase SYK (Homo sapiens, UniProt P43405); test: Inhibition of SYK (unknown origin)
[30] = Cytotoxicity against human MDA-MB-231 cells assessed as cell viability at 100 uM after 6 hrs by CellTiter Glo luminescent assay relative to control; format: cell-based; conditions: read-out: Activity; method in brief: as §2
[31] = Stability in human liver microsomes at 1 uM in presence of NADPH cofactor; format: ADME, microsome; conditions: read-out: Stability
[32] = biological target: Serine/threonine-protein kinase PAK 1 (Homo sapiens, UniProt Q13153); test: Inhibition of PAK1 (unknown origin)
Chain of Serine/threonine-protein kinase PAK 1 (Q13153 whole entry): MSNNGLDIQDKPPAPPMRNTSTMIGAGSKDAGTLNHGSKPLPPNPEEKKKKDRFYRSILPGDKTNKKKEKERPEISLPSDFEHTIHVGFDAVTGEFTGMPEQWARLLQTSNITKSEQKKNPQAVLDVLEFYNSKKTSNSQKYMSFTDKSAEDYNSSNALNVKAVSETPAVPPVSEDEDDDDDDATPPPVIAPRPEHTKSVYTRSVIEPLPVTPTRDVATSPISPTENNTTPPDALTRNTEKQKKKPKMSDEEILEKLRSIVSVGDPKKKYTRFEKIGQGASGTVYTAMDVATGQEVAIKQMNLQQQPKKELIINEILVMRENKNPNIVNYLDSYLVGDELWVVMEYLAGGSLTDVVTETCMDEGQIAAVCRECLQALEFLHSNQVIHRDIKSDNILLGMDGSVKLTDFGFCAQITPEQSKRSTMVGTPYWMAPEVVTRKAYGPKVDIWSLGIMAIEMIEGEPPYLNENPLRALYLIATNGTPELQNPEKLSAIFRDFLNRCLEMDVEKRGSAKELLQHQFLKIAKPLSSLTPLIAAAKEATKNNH

Chain of Mitogen-activated protein kinase kinase kinase 14 (Q99558 whole entry, looked up): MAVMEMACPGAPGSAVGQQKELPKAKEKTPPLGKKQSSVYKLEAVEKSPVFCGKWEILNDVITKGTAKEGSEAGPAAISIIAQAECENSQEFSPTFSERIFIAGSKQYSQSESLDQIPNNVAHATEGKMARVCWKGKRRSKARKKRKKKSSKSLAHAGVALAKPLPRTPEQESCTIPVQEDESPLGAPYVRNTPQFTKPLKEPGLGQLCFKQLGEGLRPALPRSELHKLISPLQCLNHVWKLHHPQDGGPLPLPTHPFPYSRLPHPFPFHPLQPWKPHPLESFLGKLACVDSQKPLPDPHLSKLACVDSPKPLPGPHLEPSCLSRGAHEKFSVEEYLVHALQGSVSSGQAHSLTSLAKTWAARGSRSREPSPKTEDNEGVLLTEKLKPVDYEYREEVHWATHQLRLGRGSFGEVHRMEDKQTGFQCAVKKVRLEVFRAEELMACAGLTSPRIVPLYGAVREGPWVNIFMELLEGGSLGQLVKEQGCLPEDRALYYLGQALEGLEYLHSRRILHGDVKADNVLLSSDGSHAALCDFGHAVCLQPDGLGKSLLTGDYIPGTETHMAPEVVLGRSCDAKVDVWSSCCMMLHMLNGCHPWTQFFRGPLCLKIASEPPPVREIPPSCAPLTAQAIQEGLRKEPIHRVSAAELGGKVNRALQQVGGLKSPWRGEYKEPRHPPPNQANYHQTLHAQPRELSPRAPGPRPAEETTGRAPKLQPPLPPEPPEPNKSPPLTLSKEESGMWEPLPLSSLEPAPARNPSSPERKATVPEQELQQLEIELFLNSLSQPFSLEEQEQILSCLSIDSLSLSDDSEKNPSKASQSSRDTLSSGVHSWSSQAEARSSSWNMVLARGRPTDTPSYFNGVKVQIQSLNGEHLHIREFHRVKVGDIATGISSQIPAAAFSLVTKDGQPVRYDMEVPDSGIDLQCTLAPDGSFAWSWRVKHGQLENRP
Chain of Maternal embryonic leucine zipper kinase (Q14680 whole entry): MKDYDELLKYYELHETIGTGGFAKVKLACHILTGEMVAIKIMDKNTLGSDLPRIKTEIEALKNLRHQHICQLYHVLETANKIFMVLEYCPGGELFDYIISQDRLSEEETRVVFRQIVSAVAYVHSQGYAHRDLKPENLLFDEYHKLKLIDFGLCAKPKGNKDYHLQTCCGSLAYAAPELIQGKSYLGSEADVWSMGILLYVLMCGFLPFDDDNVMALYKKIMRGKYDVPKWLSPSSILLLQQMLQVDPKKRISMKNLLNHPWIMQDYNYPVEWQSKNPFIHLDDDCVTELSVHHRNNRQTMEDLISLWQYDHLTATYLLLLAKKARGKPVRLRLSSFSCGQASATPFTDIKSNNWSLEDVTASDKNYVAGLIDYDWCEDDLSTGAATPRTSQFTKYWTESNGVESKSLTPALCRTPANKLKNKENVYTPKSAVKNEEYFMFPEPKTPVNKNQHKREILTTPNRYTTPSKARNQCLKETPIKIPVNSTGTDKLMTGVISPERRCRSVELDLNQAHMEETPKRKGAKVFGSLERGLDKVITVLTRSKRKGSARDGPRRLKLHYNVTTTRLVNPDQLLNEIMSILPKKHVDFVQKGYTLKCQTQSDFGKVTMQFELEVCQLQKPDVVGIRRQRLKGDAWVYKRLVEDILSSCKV
Chain of Serine/threonine-protein kinase 4 (Q13043 whole entry): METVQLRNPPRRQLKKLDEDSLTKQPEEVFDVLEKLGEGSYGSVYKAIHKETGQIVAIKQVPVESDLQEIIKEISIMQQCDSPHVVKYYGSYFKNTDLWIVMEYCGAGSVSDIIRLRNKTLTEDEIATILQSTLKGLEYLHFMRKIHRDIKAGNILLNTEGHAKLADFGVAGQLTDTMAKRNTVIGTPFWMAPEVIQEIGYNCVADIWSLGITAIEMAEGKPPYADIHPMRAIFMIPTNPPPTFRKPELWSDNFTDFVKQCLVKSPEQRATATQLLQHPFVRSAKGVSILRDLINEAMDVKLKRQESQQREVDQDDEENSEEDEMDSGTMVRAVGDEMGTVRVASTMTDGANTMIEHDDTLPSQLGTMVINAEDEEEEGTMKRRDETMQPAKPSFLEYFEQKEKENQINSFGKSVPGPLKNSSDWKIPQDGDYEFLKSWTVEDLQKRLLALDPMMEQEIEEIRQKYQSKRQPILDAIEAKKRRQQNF
Chain of Mitogen-activated protein kinase kinase kinase 14 (Homo sapiens), Q99558 [S549D] (Q99558 whole entry S549D, the tested form may be a part): as the sequence (Q99558 whole entry, looked up) above, with S549D counted along it
Chain of Ephrin type-A receptor 6 (Q9UF33 whole entry): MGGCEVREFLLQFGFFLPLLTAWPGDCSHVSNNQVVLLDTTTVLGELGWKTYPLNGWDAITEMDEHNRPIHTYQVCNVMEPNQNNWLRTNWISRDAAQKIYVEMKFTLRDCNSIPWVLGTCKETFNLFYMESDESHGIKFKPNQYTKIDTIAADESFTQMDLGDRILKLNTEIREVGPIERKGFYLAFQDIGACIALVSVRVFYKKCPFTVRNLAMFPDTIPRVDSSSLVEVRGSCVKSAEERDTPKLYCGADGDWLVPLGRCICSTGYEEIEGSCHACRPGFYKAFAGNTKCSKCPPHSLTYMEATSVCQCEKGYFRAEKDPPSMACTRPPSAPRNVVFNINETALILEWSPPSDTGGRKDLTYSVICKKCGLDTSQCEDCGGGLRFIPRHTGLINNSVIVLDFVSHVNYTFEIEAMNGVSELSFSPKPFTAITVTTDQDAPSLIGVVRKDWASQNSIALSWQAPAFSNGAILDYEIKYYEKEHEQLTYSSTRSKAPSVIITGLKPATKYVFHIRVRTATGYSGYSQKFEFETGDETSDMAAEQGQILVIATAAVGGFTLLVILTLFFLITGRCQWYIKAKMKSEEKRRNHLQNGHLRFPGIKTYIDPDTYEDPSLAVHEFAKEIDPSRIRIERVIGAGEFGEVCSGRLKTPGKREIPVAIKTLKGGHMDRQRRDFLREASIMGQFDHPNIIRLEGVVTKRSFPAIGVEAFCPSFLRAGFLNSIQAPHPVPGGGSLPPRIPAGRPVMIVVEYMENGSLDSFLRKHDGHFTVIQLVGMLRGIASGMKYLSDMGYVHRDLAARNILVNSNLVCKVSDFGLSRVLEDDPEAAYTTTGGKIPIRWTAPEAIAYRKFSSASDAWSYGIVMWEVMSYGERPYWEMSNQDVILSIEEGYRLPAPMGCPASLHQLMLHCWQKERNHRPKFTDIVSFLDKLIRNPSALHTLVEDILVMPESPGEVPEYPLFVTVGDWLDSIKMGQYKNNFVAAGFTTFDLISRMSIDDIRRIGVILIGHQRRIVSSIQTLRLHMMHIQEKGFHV
Chain of Insulin receptor (P06213 28-758 limits assumed): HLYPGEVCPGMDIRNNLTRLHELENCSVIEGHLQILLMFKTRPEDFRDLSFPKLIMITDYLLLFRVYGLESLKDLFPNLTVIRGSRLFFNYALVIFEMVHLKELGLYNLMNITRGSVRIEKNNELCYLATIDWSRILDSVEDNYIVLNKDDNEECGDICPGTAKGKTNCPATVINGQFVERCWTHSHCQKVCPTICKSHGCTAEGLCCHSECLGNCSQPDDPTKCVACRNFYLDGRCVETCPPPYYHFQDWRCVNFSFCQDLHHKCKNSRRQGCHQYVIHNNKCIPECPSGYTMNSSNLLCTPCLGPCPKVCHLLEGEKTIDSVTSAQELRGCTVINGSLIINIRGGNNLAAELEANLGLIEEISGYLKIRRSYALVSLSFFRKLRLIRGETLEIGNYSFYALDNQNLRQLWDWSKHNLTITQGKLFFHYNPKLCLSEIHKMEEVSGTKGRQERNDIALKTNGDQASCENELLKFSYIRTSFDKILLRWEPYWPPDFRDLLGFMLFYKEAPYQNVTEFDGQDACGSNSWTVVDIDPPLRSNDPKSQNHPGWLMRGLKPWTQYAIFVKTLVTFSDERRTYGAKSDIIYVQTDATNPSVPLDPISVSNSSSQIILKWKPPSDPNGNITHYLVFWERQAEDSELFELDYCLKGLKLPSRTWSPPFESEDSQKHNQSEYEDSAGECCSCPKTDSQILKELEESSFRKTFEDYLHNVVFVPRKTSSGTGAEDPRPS
Chain of Insulin receptor (P06213 763-1382 limits assumed): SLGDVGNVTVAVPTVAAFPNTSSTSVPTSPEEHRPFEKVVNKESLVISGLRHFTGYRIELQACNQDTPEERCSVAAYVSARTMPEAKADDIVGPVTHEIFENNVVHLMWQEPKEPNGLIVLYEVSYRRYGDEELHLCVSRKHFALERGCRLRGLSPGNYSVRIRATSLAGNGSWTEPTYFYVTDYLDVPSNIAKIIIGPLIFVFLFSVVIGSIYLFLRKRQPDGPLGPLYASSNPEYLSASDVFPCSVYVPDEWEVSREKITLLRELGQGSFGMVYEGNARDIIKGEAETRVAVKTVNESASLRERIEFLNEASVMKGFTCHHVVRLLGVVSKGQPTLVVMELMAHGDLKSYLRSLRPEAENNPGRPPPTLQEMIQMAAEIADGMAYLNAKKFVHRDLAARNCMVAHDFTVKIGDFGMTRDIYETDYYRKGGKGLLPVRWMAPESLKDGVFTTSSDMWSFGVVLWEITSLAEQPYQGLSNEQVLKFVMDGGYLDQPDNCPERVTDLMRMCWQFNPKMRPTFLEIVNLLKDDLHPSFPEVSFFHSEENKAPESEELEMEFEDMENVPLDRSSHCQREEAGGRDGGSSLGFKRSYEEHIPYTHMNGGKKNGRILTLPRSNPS

IC50 [1]: > 100 µM
IC50 [2]: > 100 µM
IC50 [4]: > 100 µM
logD [5]: 4.09
IC50 [6]: > 100 µM
solubility kinetic at 1 h [7]: 12 µM (≈ 3.41 µg/mL)
IC50 [9]: > 100 µM
IC50 [10]: > 100 µM
IC50 [11]: > 100 µM
IC50 [12]: > 100 µM
IC50 [13]: > 100 µM
IC50 [14]: > 100 µM
inhibition [15]: inactive
inhibition [16]: 83.4%
IC50 [17]: > 100 µM
IC50 [18]: > 100 µM
IC50 [19]: > 100 µM
inhibition [20]: inactive
IC50 [21]: > 100 µM
IC50 [22]: > 100 µM
IC50 [23]: > 100 µM
IC50 [24]: > 100 µM
IC50 [25]: > 100 µM
IC50 [26]: > 100 µM
IC50 [27]: > 100 µM
IC50 [28]: > 100 µM
IC50 [29]: > 100 µM
remaining at 1 µM [31]: 1%
IC50 [32]: > 100 µM
SMILES: CC(=O)n1nc(C)c(-c2ccc(Cl)c(Cl)c2)c1N
inhibition [3]: 3.9%
viability at 6 h, 100 µM [8]: ≥ 80%
viability at 6 h, 100 µM [30]: ≥ 80%
